Most compounds without a hit are left out; they make up all but 2.3% or so of the library.
ADAM17 inh = ADAM17 inhibitors, primary screen, biochemical, QFRET | AID 720648, 2013 | inhibition, % at 6.95 µM | 0.83% of 370,000 active | Disintegrin and metalloproteinase domain-containing protein 17 (Homo sapiens), P78536 | recombinant ADAM17, EDANS/DABCYL FRET peptide cleavage;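 active means inhibition above the mean of compounds lying between control limits plus 3 SD, set per campaign, cut at about 8.5% in these data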
ADAM10 inh = human ADAM10 inhibitors, primary screen, biochemical, QFRET, HTS; Disintegrin and metalloproteinase domain-containing protein 10 (Homo sapiens), O14672; recombinant ADAM10, EDANS/DABCYL FRET peptide cleavage, 3 h; inhibition, % at 7 µM; 0.62% of 370,000 active; AID 720582, 2013;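 active means inhibition above a per-campaign cutoff equal to the mean of compounds falling between control-based bounds plus 3 SD, cut at about 20% in these data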
Target sequence (O14672 214-748 limits assumed): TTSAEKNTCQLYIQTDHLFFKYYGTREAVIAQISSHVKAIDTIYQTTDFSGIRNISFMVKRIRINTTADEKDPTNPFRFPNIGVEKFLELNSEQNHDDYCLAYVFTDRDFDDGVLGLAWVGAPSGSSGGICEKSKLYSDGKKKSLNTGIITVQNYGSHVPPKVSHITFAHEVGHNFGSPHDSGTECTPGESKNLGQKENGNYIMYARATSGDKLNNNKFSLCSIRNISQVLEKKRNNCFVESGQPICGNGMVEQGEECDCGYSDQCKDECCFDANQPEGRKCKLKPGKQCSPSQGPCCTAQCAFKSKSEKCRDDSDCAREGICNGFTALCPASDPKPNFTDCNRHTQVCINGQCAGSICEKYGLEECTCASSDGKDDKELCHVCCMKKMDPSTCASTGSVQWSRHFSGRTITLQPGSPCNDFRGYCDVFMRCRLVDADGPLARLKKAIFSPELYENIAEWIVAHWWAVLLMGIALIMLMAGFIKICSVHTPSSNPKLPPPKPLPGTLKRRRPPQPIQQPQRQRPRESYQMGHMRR
PLCg1 inh = PLC-gamma1 enzyme inhibitors, primary screen, biochemical, fluorescence, purified enzyme; 1-phosphatidylinositol 4,5-bisphosphate phosphodiesterase gamma-1 (Homo sapiens), P19174; fluorogenic substrate; inhibition, % at 12.2 µM; 0.84% of 370,000 active; in the data active means inhibition above about 9.5%
DDE Tn7 FP inh = inhibitors of Tn7 peptide binding to fibrin DD(E), primary screen, biochemical, fluorescence polarization, human fibrin, Tn7 probe; inhibition, % at 8.3 µM; 0.13% of 370,000 active; Fibrinogen beta chain (Homo sapiens), P02675; FP displacement of FITC-Tn7 peptide from fibrin DD(E); 0% = median of compound wells per plate;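 active means inhibition above the mean of compounds falling within the control limits plus 3 SD of them, cut at about 14% in these data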
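Measure: % inhibition scaled between sample-field median and high-control FP; Test system: human fibrin DD(E); Quantity: 2 µM final DD(E) protein; Doses: one dose, 8.3 µM nominal; Schedule: compound with protein 10 min, then 3 h after probe, room temperature; Detection: fluorescence polarization; Medium: Tris buffer with calcium and detergent, pH 7.8.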
Tn6 DDE FP = inhibitors of Tn6 peptide binding to fibrin DD(E), primary screen, biochemical, fluorescence polarization, human fibrin, Tn6 probe. Fibrinogen beta chain (Homo sapiens), P02675. AID 720509, 2013. 0.21% of 370,000 active. Fibrin DD(E) TRITC-Tn6 fluorescence polarization displacement. inhibition, % at 8.3 µM;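 active means inhibition above a per-campaign cutoff: mean of compounds within control limits plus 3 SD, cut at about 15% in these data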
PLC-beta3 inh = human PLC-beta3 inhibitors, primary screen, biochemical, fluorescence; Purified PLC-beta3, fluorogenic substrate; inhibition, % at 12.2 µM; 0.18% of 370,000 active; AID 720704, 2013; in the data active means inhibition above about 11%
ADAM10 counter = ADAM10 inhibitors, counter-screen for ADAM17 exosite inhibitor project, biochemical, FRET, human ADAM10; shares compounds with ADAM17 inh; recombinant ADAM10, EDANS/DABCYL FRET peptide cleavage, 3 h; inhibition, % at 6.95 µM; 47% of 2,900 active; AID 743256, 2014;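 active means mean inhibition over the triplicate runs exceeds the activity threshold set in the earlier primary screen, cut at about 20% in these data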
ADAM17 confirm = ADAM17 inhibitors, hit retest, confirmation, biochemical, QFRET peptide cleavage; shares compounds with ADAM17 inh; recombinant ADAM17, EDANS/DABCYL QFRET peptide cleavage; inhibition, % at 6.95 µM; 65% of 2,900 active; AID 743257, 2014;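 active means mean inhibition across replicates above the hit cutoff set in the primary screen, cut at about 8.5% in these data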
Each line names hits and unclear results; the compound was inactive in the other large screens (follow-up assays come after a bar, where shown).

O=C(Nc1ccc(Cl)cc1)O[C@@H]1CC[C@@]23CCCN2C(=O)CCC[C@H]3C1	none
CCCCCCC/C=C(\C)[C@@H](O)[C@@H](C)C(=O)N1CCC[C@@H]1C(=O)O	none
C=CCC[C@@H](Cc1ccc(F)cc1)C(=O)OC[C@@H](Cc1c[nH]c2ccccc12)NC(=O)[C@@H](CC=C)CC(=O)N[C@@H](CO)Cc1ccccc1	none
CCOC(=O)[C@]12CCCCC/C=C\1N(Cc1ccc(OC)cc1)C(=O)[C@H]2CC(=O)NCCCOC	none
CC(=O)N1CC(C)Sc2ccc(S(=O)(=O)NCCc3ccccc3)cc21 (centres undefined)	none
C=CCC[C@@H](Cc1ccc(F)cc1)C(=O)OC[C@H](C)NC(=O)[C@@H](CC=C)CC(=O)N(CCO)Cc1ccccc1	ADAM17 inh 9.8 | ADAM10 counter inactive | ADAM17 confirm inactive
Cc1ccc(CNC(=O)OC(C)(C)C)c(/C=C/S(=O)(=O)NCc2ccc(F)cc2)c1	none
COc1ccc(CC(=O)N2CCN(C(=O)Cc3ccc(OC)c(OC)c3)CC2)cc1OC	none
CC(C)C[C@H](NC(=O)c1nc[nH]c1C(=O)NCc1ccc(CNC(=O)OC(C)(C)C)cc1)C(=O)OCc1ccccc1	none
CCOC(=O)[C@]12CCCC=C1N(Cc1cccc3ccccc13)C(=O)[C@H](CC(=O)NCCc1ccccc1OC)C2	ADAM17 inh 9.7 | ADAM10 counter 24 | ADAM17 confirm 17
Nn1c(SCC(=O)Nc2nccs2)nnc1-c1cc(-c2ccc(Cl)cc2)n[nH]1	none
Cc1ccc(C2(CCNS(=O)(=O)c3ccc(C)cc3)CCOC(C(C)C)C2)cc1 (centres undefined)	ADAM17 inh 10 | ADAM10 counter 29 | ADAM17 confirm 16
CC(C)c1cccc(-c2csc(C(O)c3ccc(F)c(F)c3)n2)c1 (centres undefined)	ADAM17 inh 11 | ADAM10 counter 24 | ADAM17 confirm 15
Cc1nc(SCc2ccc(O)c([N+](=O)[O-])c2)c([N+](=O)[O-])[nH]1	none
COc1ccc(NC(=O)C(c2ccc(C)cc2)N(C)C(=O)Cc2cccs2)cc1 (centres undefined)	ADAM17 inh 9.0 | ADAM10 counter inactive | ADAM17 confirm inactive
CCNC(=S)N/N=C/c1cn(Cc2ccccc2F)c2ccccc12	ADAM17 inh 9.1 | ADAM10 counter inactive | ADAM17 confirm 20
COc1cccc(-c2cccc(-c3nc(C(=O)NCc4ccc5c(c4)OCO5)cc4c3[C@H](CCO)N(S(=O)C(C)(C)C)C4)c2)c1 (some centres undefined)	ADAM17 inh 19 | ADAM10 counter inactive | ADAM17 confirm 10
COc1ccc(COC[C@H](C)N2C[C@@H](C)[C@H](CN(C)S(=O)(=O)c3ccc(F)cc3)OCCCC[C@H](C)Oc3ccc(NC(=O)Nc4ccccc4)cc3C2=O)cc1	none
C=CCC[C@H](Cc1ccc(F)cc1)C(=O)OC[C@@H](C)NC(=O)[C@H](CC=C)CC(=O)N(CCO)Cc1ccccc1	none
CCCOc1ccc(CC(=O)NNC(=S)Nc2ccccc2)cc1Br	ADAM17 inh 12 | ADAM10 counter inactive | ADAM17 confirm inactive
CCOC(=O)[C@]12CCCC=C1N(Cc1cccc3ccccc13)C(=O)[C@H](CC(=O)NCc1cccc3ccccc13)C2	ADAM17 inh 11 | ADAM10 counter inactive | ADAM17 confirm inactive
C[C@H](NC(=O)c1nc[nH]c1C(=O)N[C@@H](Cc1ccccc1)C(=O)OCc1ccccc1)C(=O)OCc1ccccc1	ADAM17 inh 10.6 | ADAM10 counter 32.5 | ADAM17 confirm 19.0
Cc1ccc(OCc2nnc(SCC(=O)Nc3cccc4ccccc34)n2-c2ccccc2)cc1	none
COc1ccc(C2c3ccc4ccccc4c3Oc3ncn(CCN4CCOCC4)c(=N)c32)cc1 (centres undefined)	ADAM17 inh 9.2 | ADAM10 counter inactive | ADAM17 confirm inactive
Cc1cc(C)cc(-n2c(SCC(=O)NCc3ccco3)nc3ccccc3c2=O)c1	ADAM17 inh 10 | ADAM10 counter inactive | ADAM17 confirm 8.7
COc1ccc(Cl)cc1C(=O)OCC(=O)N(CC(C)C)c1c(N)n(Cc2ccccc2)c(=O)[nH]c1=O	none
CCC(CC)C(=O)Nc1c(C(=O)N2CCN(c3ccccc3)CC2)oc2ccccc12	ADAM17 inh 9.3 | ADAM10 counter inactive | ADAM17 confirm inactive
COC(=O)[C@@]12C[C@@H](CC(=O)NCc3cccc4ccccc34)C(=O)N(Cc3ccc4c(c3)OCO4)C1=CCC(C)(C)C2	ADAM17 inh 8.9 | ADAM10 counter 20 | ADAM17 confirm 12
Cc1ccc(-n2nnnc2SCC(=O)Nc2ccccc2-c2ccccc2)cc1C	ADAM17 inh 9.0 | ADAM10 counter 26 | ADAM17 confirm 15
O=C1N[C@@H](Cc2ccccc2)COC(=O)[C@H](Cc2ccc(F)cc2)CC/C=C/C[C@@H]1CC(=O)N(CCO)Cc1ccccc1	none
O=C(COC(=O)c1ccc(S(=O)(=O)N2CCOCC2)cc1)NCc1ccccc1	none
Cc1c(C(=O)N2CC3(CC(c4cccc(NC(=O)CC(c5ccccc5)c5ccccc5)c4)=NO3)C[C@@H]2C(N)=O)cc([N+](=O)[O-])cc1[N+](=O)[O-] (some centres undefined)	ADAM17 inh 11 | ADAM10 counter 34 | ADAM17 confirm 19
C/C(=N\NC(=O)Cc1cc(=O)[nH][nH]1)c1ccc([N+](=O)[O-])cc1	none
NS(=O)(=O)c1ccc(NCc2ccccc2OCc2ccc(F)cc2)cc1	none
O=C(/C=C/c1ccc(Br)cc1)c1ccc(NC2=NCCCS2)cc1	ADAM17 inh 8.8 | ADAM10 counter 26 | ADAM17 confirm 13
